In ChEMBL document CHEMBL4118021, “Studies of TAK1-centered polypharmacology with novel covalent TAK1 inhibitors” (Bioorg Med Chem, 2017):
Active and inactive are the calls of the source. No cut-off for these calls is given here.

Legend:
[1] = biological target: Receptor-type tyrosine-protein kinase FLT3 (Homo sapiens, UniProt P36888); assay: Inhibition of FLT3 (unknown origin)
[2] = biological target: T1, Serine/threonine-protein kinase Chk1 (Homo sapiens) (UniProt O14757); assay: Binding affinity to CHEK1 in human NCI-H358 cells at 1 uM by mass spectrometry based pull down assay; type: cell-based
T1 sequence (whole entry): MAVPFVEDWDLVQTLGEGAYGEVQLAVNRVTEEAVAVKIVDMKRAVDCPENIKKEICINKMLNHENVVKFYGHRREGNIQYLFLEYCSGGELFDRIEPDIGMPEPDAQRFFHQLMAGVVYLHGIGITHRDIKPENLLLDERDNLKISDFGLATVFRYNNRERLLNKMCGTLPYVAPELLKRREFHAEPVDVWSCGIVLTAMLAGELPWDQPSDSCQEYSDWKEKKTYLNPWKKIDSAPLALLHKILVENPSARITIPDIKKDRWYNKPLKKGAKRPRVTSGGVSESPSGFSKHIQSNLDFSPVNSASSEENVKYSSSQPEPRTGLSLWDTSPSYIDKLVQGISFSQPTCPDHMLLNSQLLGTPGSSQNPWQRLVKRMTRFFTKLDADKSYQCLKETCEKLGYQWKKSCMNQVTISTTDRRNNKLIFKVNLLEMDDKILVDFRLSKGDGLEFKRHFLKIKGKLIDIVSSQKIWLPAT

[3] = biological target: Pyrroline-5-carboxylate reductase 1, mitochondrial (Homo sapiens) (UniProt P32322); assay: Binding affinity to PYCR1 in human NCI-H358 cells at 1 uM by mass spectrometry based pull down assay; type: cell-based
[4] = biological target: Acyl-coenzyme A thioesterase 13 (Homo sapiens) (UniProt Q9NPJ3); assay: Binding affinity to ACOT13 in human NCI-H23 cells at 1 uM by mass spectrometry based pull down assay; type: cell-based
How it was run: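 NCI-H23 or NCI-H358 cells were grown and lysed. Lysates were incubated overnight at 4 °C with 1 μM biotinylated covalent probe or DMSO, then pulled down on streptavidin beads. Proteins were run on polyacrylamide gels and stained with Coomassie. Bands were excised, digested and identified by mass spectrometry.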

[5] = biological target: Heterogeneous nuclear ribonucleoprotein Q (Homo sapiens) (UniProt O60506); assay: Binding affinity to SYNCRIP in human NCI-H358 cells at 1 uM by mass spectrometry based pull down assay; type: cell-based
[6] = biological target: Proteasome subunit beta type-6 (Homo sapiens) (UniProt P28072); assay: Binding affinity to PSMB6 in human NCI-H358 cells at 1 uM by mass spectrometry based pull down assay; type: cell-based
[7] = biological target: Glyoxalase domain-containing protein 4 (Homo sapiens) (UniProt Q9HC38); assay: Binding affinity to GLOD4 in human NCI-H23 cells at 1 uM by mass spectrometry based pull down assay; type: cell-based
[8] = biological target: Multifunctional protein CAD (Homo sapiens) (UniProt P27708); assay: Binding affinity to CAD in human NCI-H358 cells at 1 uM by mass spectrometry based pull down assay; type: cell-based
[9] = biological target: Transmembrane emp24 domain-containing protein 10 (Homo sapiens) (UniProt P49755); assay: Binding affinity to TMED10 in human NCI-H23 cells at 1 uM by mass spectrometry based pull down assay; type: cell-based
[10] = biological target: Phosphoinositide 3-kinase regulatory subunit 4 (Homo sapiens) (UniProt Q99570); assay: Binding affinity to PIK3R4 in human NCI-H358 cells at 1 uM by mass spectrometry based pull down assay; type: cell-based
[11] = biological target: T2, Mitogen-activated protein kinase kinase kinase 7 (Homo sapiens, UniProt O43318); assay: Inhibition of TAK1 (unknown origin) after 60 mins by biochemical assay
T2 sequence (O43318 whole entry): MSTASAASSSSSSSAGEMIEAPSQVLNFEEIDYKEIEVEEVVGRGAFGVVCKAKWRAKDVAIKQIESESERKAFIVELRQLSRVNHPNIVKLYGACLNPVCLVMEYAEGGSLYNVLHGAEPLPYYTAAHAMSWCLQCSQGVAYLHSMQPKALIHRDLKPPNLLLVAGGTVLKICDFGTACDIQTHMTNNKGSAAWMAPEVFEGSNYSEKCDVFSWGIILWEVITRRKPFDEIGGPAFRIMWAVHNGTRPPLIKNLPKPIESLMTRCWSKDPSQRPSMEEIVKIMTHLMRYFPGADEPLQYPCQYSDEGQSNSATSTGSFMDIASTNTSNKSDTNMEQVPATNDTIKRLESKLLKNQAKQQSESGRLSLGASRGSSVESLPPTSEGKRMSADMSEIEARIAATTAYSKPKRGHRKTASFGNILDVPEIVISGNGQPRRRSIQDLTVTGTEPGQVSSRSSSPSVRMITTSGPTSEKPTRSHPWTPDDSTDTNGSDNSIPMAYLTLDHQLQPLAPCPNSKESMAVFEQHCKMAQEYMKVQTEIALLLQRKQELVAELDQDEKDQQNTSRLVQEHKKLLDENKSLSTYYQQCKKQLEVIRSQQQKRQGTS

[12] = biological target: Glutathione S-transferase P (Homo sapiens) (UniProt P09211); assay: Binding affinity to GSTP1 in human NCI-H23 cells at 1 uM by mass spectrometry based pull down assay; type: cell-based
[13] = biological target: 5'-AMP-activated protein kinase subunit gamma-1 (Homo sapiens) (UniProt P54619); assay: Binding affinity to PRKAG1 in human NCI-H358 cells at 1 uM by mass spectrometry based pull down assay; type: cell-based
[14] = biological target: Tyrosine-protein kinase Yes (Homo sapiens) (UniProt P07947); assay: Binding affinity to YES1 in human NCI-H358 cells at 1 uM by mass spectrometry based pull down assay; type: cell-based
[15] = biological target: T3, Dual specificity mitogen-activated protein kinase kinase 5 (Homo sapiens) (UniProt Q13163); assay: Binding affinity to MAP2K5 in human NCI-H23 cells at 1 uM by mass spectrometry based pull down assay; type: cell-based
T3 sequence (whole entry): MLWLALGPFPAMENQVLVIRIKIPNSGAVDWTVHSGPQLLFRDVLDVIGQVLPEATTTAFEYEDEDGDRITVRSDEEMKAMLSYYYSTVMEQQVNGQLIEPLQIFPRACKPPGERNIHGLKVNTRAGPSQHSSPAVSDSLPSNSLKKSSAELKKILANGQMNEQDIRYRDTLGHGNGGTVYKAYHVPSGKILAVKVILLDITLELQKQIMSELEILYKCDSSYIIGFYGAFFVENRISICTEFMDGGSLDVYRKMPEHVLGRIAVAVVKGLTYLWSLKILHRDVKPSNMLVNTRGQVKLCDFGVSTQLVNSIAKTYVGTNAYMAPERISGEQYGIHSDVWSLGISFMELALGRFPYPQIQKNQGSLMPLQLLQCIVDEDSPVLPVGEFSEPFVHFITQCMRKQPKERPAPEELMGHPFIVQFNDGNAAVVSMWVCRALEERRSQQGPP

[16] = biological target: Adenylyltransferase and sulfurtransferase MOCS3 (Homo sapiens) (UniProt O95396); assay: Binding affinity to MOCS3 in human NCI-H358 cells at 1 uM by mass spectrometry based pull down assay; type: cell-based
[17] = biological target: Protein NipSnap homolog 1 (Homo sapiens) (UniProt Q9BPW8); assay: Binding affinity to NIPSNAP1 in human NCI-H23 cells at 1 uM by mass spectrometry based pull down assay; type: cell-based
Protein NipSnap homolog 1 (Homo sapiens), sequence (Q9BPW8 whole entry): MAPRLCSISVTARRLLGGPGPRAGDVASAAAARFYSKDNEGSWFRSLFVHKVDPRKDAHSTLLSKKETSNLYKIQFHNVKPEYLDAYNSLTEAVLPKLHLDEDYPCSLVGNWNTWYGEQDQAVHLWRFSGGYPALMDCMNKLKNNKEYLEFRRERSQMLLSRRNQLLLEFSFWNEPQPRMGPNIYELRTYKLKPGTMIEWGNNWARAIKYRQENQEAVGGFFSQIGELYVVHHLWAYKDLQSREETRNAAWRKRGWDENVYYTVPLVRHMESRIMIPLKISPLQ

Multifunctional protein CAD (Homo sapiens), sequence (P27708 whole entry, the tested form may be a part): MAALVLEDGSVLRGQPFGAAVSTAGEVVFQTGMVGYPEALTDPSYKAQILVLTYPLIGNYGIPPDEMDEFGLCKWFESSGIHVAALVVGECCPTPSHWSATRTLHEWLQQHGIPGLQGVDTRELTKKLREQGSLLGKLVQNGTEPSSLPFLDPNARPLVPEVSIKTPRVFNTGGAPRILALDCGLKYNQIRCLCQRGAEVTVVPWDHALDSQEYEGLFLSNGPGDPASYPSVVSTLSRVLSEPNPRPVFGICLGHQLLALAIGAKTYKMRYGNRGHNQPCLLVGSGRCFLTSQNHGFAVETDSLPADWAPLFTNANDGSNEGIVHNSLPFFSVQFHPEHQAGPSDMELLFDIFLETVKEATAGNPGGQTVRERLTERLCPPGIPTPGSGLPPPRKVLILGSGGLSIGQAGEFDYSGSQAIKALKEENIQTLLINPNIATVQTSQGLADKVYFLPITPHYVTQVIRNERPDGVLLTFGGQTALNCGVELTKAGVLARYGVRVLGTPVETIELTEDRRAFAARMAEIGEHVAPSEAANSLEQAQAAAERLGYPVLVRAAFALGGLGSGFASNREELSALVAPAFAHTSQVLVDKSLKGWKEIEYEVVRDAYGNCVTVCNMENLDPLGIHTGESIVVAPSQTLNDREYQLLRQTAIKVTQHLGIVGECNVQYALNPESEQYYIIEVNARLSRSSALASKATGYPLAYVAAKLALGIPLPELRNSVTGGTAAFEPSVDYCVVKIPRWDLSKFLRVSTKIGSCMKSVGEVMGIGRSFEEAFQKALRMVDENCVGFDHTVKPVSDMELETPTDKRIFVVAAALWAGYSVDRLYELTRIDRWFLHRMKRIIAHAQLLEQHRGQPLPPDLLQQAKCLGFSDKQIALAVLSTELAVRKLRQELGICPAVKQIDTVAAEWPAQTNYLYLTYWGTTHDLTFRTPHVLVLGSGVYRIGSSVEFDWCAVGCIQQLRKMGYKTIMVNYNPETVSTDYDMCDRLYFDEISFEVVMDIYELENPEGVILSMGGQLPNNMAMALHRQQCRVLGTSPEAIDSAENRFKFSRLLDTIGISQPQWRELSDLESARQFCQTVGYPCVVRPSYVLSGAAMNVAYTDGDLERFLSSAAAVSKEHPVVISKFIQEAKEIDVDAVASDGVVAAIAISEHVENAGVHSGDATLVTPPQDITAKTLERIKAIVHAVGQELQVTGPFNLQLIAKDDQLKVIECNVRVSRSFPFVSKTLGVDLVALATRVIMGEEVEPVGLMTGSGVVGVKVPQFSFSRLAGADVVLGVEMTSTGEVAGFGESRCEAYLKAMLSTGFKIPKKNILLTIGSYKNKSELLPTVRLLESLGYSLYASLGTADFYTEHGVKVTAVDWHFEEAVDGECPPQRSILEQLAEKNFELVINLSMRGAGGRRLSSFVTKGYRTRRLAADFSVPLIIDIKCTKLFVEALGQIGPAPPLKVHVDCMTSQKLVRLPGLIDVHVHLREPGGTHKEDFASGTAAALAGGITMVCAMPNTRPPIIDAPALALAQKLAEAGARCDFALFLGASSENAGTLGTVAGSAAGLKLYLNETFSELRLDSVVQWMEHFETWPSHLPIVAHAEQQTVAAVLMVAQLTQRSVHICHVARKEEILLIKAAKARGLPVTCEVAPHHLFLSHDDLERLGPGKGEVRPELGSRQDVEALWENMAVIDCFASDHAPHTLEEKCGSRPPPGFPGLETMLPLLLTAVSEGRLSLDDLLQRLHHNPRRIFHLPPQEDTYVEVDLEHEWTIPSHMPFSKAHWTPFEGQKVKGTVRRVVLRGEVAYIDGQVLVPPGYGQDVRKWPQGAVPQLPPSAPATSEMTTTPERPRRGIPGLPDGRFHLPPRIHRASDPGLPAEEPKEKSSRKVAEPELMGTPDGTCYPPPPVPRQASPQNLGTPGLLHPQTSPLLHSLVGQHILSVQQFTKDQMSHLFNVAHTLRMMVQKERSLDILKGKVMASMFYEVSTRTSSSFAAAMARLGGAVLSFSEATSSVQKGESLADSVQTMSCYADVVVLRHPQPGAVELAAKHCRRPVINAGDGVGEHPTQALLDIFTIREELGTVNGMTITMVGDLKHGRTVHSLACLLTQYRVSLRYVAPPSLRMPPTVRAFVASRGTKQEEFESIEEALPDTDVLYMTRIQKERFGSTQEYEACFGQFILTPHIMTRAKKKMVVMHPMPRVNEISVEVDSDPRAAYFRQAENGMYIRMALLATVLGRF
Heterogeneous nuclear ribonucleoprotein Q (Homo sapiens), sequence (O60506 whole entry): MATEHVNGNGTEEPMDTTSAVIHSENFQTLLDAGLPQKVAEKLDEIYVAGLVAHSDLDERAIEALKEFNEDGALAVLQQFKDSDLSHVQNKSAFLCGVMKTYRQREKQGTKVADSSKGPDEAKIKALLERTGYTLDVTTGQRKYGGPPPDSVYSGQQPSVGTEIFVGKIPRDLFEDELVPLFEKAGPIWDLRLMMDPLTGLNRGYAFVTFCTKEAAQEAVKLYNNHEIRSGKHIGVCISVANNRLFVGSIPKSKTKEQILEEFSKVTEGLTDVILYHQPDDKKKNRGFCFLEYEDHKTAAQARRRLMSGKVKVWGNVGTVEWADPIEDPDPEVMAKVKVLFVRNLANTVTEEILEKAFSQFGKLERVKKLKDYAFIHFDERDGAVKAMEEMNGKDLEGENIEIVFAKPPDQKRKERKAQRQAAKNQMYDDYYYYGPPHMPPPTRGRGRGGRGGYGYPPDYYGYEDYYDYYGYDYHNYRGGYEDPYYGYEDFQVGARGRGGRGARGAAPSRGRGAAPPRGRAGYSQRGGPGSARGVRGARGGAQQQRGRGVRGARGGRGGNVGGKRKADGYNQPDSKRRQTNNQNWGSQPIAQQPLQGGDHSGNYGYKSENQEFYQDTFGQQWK
Tyrosine-protein kinase Yes (Homo sapiens), sequence (P07947 2-543 limits assumed): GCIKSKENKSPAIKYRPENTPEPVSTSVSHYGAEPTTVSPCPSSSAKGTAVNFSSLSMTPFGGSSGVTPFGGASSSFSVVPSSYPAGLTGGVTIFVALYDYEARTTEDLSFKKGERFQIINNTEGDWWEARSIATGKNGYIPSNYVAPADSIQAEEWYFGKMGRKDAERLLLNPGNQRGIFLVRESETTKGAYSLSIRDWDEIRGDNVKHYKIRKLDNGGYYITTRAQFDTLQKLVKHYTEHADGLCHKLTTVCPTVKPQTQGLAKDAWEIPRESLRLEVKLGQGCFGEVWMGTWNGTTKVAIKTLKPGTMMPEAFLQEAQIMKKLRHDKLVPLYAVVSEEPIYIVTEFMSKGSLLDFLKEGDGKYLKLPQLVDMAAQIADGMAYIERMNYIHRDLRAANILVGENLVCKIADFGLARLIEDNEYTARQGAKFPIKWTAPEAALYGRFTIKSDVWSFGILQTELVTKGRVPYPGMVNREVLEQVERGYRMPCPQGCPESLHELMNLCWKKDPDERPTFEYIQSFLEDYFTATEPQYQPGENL
Phosphoinositide 3-kinase regulatory subunit 4 (Homo sapiens), sequence (Q99570 whole entry): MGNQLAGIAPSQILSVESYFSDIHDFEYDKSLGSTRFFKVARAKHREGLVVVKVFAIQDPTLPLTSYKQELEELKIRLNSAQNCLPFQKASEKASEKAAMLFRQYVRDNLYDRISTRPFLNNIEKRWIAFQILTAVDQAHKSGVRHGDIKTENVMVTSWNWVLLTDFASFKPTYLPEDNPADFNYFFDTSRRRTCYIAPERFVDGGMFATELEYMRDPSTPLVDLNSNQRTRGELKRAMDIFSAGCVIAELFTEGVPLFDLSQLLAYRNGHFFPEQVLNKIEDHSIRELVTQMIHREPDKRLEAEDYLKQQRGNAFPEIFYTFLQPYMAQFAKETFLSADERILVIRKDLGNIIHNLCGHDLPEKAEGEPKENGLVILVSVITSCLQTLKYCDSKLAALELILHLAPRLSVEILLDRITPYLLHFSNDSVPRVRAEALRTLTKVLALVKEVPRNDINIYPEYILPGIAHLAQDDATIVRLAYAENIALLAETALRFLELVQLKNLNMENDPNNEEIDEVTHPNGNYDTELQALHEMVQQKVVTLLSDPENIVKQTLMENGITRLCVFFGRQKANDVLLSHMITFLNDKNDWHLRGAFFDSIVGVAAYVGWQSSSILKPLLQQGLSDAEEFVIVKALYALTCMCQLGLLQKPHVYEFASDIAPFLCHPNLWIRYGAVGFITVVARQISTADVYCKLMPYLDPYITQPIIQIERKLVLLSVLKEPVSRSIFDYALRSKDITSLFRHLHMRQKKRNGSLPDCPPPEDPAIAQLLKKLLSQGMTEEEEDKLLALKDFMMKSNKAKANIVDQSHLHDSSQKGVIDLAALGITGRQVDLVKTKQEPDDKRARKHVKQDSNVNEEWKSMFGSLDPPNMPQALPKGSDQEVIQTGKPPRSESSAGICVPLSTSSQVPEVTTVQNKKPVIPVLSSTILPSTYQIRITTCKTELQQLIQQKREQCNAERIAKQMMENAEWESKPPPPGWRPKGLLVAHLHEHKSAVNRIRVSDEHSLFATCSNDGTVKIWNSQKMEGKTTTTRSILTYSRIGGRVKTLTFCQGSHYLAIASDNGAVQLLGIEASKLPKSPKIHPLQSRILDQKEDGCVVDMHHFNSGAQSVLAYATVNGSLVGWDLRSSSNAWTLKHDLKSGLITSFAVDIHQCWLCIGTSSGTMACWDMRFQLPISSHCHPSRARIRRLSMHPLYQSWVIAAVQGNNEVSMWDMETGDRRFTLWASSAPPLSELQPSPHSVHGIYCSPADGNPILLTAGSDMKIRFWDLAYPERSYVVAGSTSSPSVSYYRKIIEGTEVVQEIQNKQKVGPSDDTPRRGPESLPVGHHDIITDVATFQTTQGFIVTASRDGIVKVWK

Activity [2] | Activity [3] | Activity [4] | Activity [5] | Activity [6] | Activity [7] | Activity [8] | Activity [9] | Activity [10] | IC50 [11] | Activity [12] | Activity [13] | Activity [14] | Activity [15] | Activity [16] | Activity [17] | Structure (SMILES) | IC50 [1]
 |  |  |  |  |  |  |  |  |  |  |  |  |  |  |  | C=CC(=O)Nc1ccccc1Oc1nc(Nc2cnn(CCOC)c2)ncc1Cl | 0.54 nM
Active | Active | Active | Active | Active | Active | Active | Active | Active | 33 nM | Active | Active | Active | Active | Active | Active | C=CC(=O)Nc1ccccc1Nc1nc(Nc2ccc(N3CCN(CCOCCOCCOCCNC(=O)CCCC[C@@H]4SC[C@@H]5NC(=O)N[C@@H]54)CC3)cc2)ncc1Cl | 
